Data on 26 compounds can be found in ChEMBL document CHEMBL4052826, “Design and Synthesis of Novel Reactive Oxygen Species Inducers for the Treatment of Pancreatic Ductal Adenocarcinoma” (J Med Chem, 2018).

Each structure is given as a SMILES string. Activity calls are given as the source filed them. The rule behind the calls is not given here.

For assay [1], the system named is BXPC-3. In words: Cytotoxicity against human BxPC3 cells assessed as decrease in cell proliferation after 72 hrs by MTT assay. The settings on record: BXPC-3, 72 h. It counts as functional, cell-based. The method in brief:
(§1)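 MTT assay. Cells (3000–8000/well) attached overnight in RPMI1640 with 10% FBS; the GR line was kept with 200 nM gemcitabine. Serial dilutions (30 nM–10 μM for most lines) were applied for 72 h. MTT was added at a final 300 μg/mL for 3 h at 37°C, formazan was dissolved in DMSO and A570 read. Inhibition = (1 − OD treated/OD control) × 100. IC50 given as mean ± SD, three independent experiments.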

For assay [2], the system named is MIA PaCa-2. Kind of assay: Cytotoxicity against human MIAPaCa2 cells assessed as decrease in cell proliferation after 72 hrs by MTT assay. The settings on record: MIA PaCa-2, 72 h. It counts as functional, cell-based. The gist of the method: as §1
(Tetrazolium dyes change colour on reduction, which living cells bring about.)

For assay [3], the system named is PANC-1. In words: Cytotoxicity against human PANC1 cells assessed as decrease in cell proliferation after 72 hrs by MTT assay. To be noted: PANC-1, 72 h. Format: functional, cell-based. The method in brief:
as §1

Assay [4] is described as follows: Cytotoxicity against HPDEC assessed as decrease in cell proliferation after 72 hrs by MTT assay. Format: cell-based. To be noted: Homo sapiens. The gist of the method: as §1
In assay [5] the test system is MIA PaCa-2. In words: Cytotoxicity against gemcitabine-resistant human MIAPaCa2 cells assessed as decrease in cell proliferation after 72 hrs by MTT assay. Format: functional, cell-based. To be noted: MIA PaCa-2, 72 h. The gist of the method:
as §1

Assay [6] concerns MIA PaCa-2. In words: Cytotoxicity against human MIAPaCa2 cells assessed as decrease in cell proliferation after 72 hrs in presence of NAC by MTT assay. Format: functional, cell-based. The gist of the method:
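MIA PaCa-2 cells were treated for 72 h with compound in the presence of 5 mM NAC. Viability was read by MTT (final 300 μg/mL, 3 h, A570). Mean ± SD of three independent experiments.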

Assay [7] is described as follows: Induction of compound colloidal behavior.
Assay [8] has as its system MIA PaCa-2. In words: Induction of reactive oxygen species generation in human MIAPaCa2 cells at 1.1 to 10 uM after 24 hrs in presence of NAC by H2DCFDA reactivity assay. Format: functional, cell-based. The gist of the method: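 H2DCFDA assay. Trypsinized MIA PaCa-2 cells in suspension were loaded with 20 μM H2DCFDA for 30 min at 37°C, washed and plated at 20,000/well. After 30 min they were treated with compound at 10, 3.3 or 1.1 μM. Fluorescence was read at 493/523 nm over time. DMSO basal and unstained controls were included. NAC pretreatment, where used, was 5 mM for 30 min. Duplicates, three independent experiments.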

Assay [9] can be described thus: Induction of compound aggregation.
In assay [10] the test system is MIA PaCa-2. Kind of assay: Inhibition of mtDNA transcription from LSP promoter in human MIAPaCa2 cells after 4 hrs by Bru-seq analysis. It counts as functional, cell-based. The gist of the method:
(§2)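 MIA PaCa-2 cells were seeded at 4×10^6 per 10 cm dish and treated the next day for 4 h, with DMSO as control. Bromouridine (2 mM final) was added for the last 30 min. Total RNA was isolated in TRIZOL, and Bru-labelled RNA was immunocaptured, made into cDNA libraries and deep-sequenced. Read-out was nascent signal across mitochondrial heavy-strand (HSP2) and light-strand (LSP) transcripts.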

The test system of assay [11] is MIA PaCa-2. Kind of assay: Inhibition of mtDNA transcription from HSP2 promoter in human MIAPaCa2 cells after 4 hrs by Bru-seq analysis. It counts as functional, cell-based. The gist of the method: as §2

As for `NS(=O)(=O)c1ccc(NC2=CC(=O)c3ncncc3C2=O)cc1`, the IC50 in assay [1], in assay [2] and in [3] was over 10 µM throughout.
Turning to `O=C1C(Nc2ccc(Oc3ccccc3)cc2)=CC(=O)c2ncncc21`, the IC50 in assay [1] amounted to 3.6 µM; in [2] it was 3.7 µM; in assay [3], 1.8 µM.
Take `O=C1C=CC(=O)c2ncncc21`: the values for the IC50 in assay [1], in assay [2] and in [3] were 19.4 µM, 9.4 µM and 18 µM, respectively.
Turning to `COc1ccc(-c2ccc(NC3=CC(=O)c4ncncc4C3=O)cc2)cc1`, the IC50 in [1] worked out at 3.5 µM; in assay [2], 2.1 µM; in [3] it was 2.3 µM.
For `Nc1cccc(C(=O)NCCC[P+](c2ccccc2)(c2ccccc2)c2ccccc2)c1` the same measures were over 30 µM, over 30 µM and over 30 µM.
On to `CCc1ccc(-c2ccc(NC3=CC(=O)c4ncncc4C3=O)cc2)cc1`, for which the IC50 in assay [1] was 3.1 µM; in assay [2], 2 µM; in [3] it was 1.2 µM.
For `Nc1ccc(C(=O)NCCC[P+](c2ccccc2)(c2ccccc2)c2ccccc2)cc1` the same measures were over 30 µM, over 30 µM and over 30 µM.
Taken in the same sequence, the figures for `O=C1C(Nc2ccc(CO)cc2)=CC(=O)c2ncncc21` were 5.7 µM, 3.5 µM and 1 µM.
On to `CCOC(=O)c1ccc(NC2=CC(=O)c3ncncc3C2=O)cc1`, for which the IC50 is 5.9 µM in assay [1], 5.5 µM in assay [2] and 1.6 µM in assay [3].
Turning to `O=C(NCCC[P+](c1ccccc1)(c1ccccc1)c1ccccc1)c1ccc(NC2=CC(=O)c3ncncc3C2=O)cc1`, the IC50 in [4] is 18.3 µM; in assay [5] it was 17.7 µM; in assay [1] it was 21.5 µM; in assay [2], 15.3 µM; in [3], 11.7 µM.
As for `COc1ccc(NC2=CC(=O)c3ncncc3C2=O)cc1`, the IC50 in assay [1] is 1.7 µM; in assay [2], 1.9 µM; in assay [3], 0.8 µM.
Regarding `O=C1C(Nc2ccc(OC(F)(F)F)cc2)=CC(=O)c2ncncc21`, the IC50 in [1] was found to be 0.9 µM; in [2], 1.4 µM; in assay [3], 0.9 µM.
As to `COc1cccc(NC2=CC(=O)c3ncncc3C2=O)c1`, the IC50 worked out at 1.8 µM in [1], 1.8 µM in [2] and 0.6 µM in assay [3].
On to `NC(=O)c1ccc(NC2=CC(=O)c3ncncc3C2=O)cc1`, for which the IC50 in assay [1] is over 10 µM; in assay [2] it was 8 µM; in assay [3], 6.3 µM.
In the case of `COC(=O)c1ccc(NC2=CC(=O)c3ncncc3C2=O)cc1`, the IC50 in [1] amounted to 5.8 µM; in assay [2], 2.2 µM; in assay [3] it was 1.1 µM.
As for `OO`, the outcome in [6] was inactive.
Take `COc1cc(NC2=CC(=O)c3ncncc3C2=O)cc(OC)c1OC`: the result in assay [7] and in assay [9] was Active. In addition, the IC50 came to 3.2 µM in assay [4]; 2 µM in assay [5]; 1.6 µM in assay [1]; 1.5 µM in [2]; 0.8 µM in assay [3]. Besides, the outcome in assay [6] and in assay [8] was inactive.
As for `Cc1ccc(-c2ccc(NC3=CC(=O)c4ncncc4C3=O)cc2F)cc1`, the IC50 came out at 5 µM in [1], 4.6 µM in assay [2] and 4.8 µM in assay [3].
For the compound `CC[C@@]1(O)C(=O)OCc2c1cc1n(c2=O)Cc2cc3ccccc3nc2-1`, the inhibition result in assay [10] and in [11] was “inactive” throughout.
`COc1cc(NC2=CC(=O)c3ncncc3C2=O)cc(OC)c1`: the IC50 in assay [1] came out at 16.3 µM; in assay [2] it was 7.7 µM; in assay [3], 7.2 µM.
Consider `O=C1C(NCc2ccc(F)cc2)=CC(=O)c2ncncc21`, for which the results for the IC50 in [1], in assay [2] and in assay [3] were 1.4 µM, 1.7 µM and 1 µM, respectively.
In the case of `COc1ccc(NC2=CC(=O)c3ncncc3C2=O)cc1OC`, the IC50 in assay [1] worked out at 1.5 µM; in [2], 1.8 µM; in assay [3], 0.9 µM.
In the case of `O=C1C(Nc2ccc(-c3ccc(F)cc3)cc2)=CC(=O)c2ncncc21`, the IC50 in [1] came out at 4.4 µM; in assay [2], 3.5 µM; in assay [3] it was 3.2 µM.
As for `O=C1C(Nc2cccc(B(O)O)c2)=CC(=O)c2ncncc21`, the figures for the IC50 in assay [1], in assay [2] and in [3] were over 10 µM, over 10 µM and 9 µM, respectively.
With `O=C(NCCC[P+](c1ccccc1)(c1ccccc1)c1ccccc1)c1cccc(NC2=CC(=O)c3ncncc3C2=O)c1`, the half-inhibitory concentration (IC50) in assay [4] is 24.3 µM; in [5], 16.2 µM; in assay [1], 21.3 µM; in [3] it was 14.3 µM.
On to `Nc1ccc(-c2ccc(NC3=CC(=O)c4ncncc4C3=O)cc2)cc1`, for which the results for the IC50 in [1], in assay [2] and in assay [3] were 3.5 µM, 2.5 µM and 3.7 µM, respectively.

For orientation: IC50 means the concentration that inhibits the measured activity by half.
